Measurements taken from PubChem BioAssay.
Inconclusive results are not listed.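 Rule for the calls, unless noted: active = viability increase at or above a cutoff of the median across tested compounds plus 3 SD (cut at about 8.5% in these data, passing the limit was not always enough); inconclusive = some gains above the cutoff, reason not given; inactive = the rest.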

Tests used:
[1] = OD615 S. cerevisiae growth inhibition, permissive medium, pilot counter-assay, permissive growth control for S. cerevisiae lifespan shortening project (AID 705;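 active = growth inhibition above 25% in both replicates, a cutoff set 3 SD above the mean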); conditions: OD615, 24 h, at 10 µM, active compounds read high
Outline: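 Timing: 24 h exposure, 30 °C / Material: Saccharomyces cerevisiae strain carrying genetically modified DeaD replicative-lifespan system / Signal: OD at 615 nm / Compound: 10 µM single dose, 0.25% DMSO / Medium: SC raffinose/galactose permissive medium / Evaluation: reduction in yeast growth (OD615)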

[2] = Restrictive medium S. cerevisiae growth inhibition, OD615, pilot screen of yeast lifespan reduction project, restrictive growth control (AID 706;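 active = growth inhibition above a set limit, 3 SD over mean compound inhibition, in both replicates, cut at about 43% in these data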;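 note: modified DeaD lifespan yeast strain shifted to restrictive glucose medium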); conditions: OD615, 48 h, at 10 µM, active compounds read high
Outline: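 System: Engineered S. cerevisiae DeaD strain | Detection: OD615 | Buffer or medium: CSMM-D glucose medium | Doses: 10 µM compound, 0.25% DMSO | Timing: 4 h pre-growth plus 48 h compound exposure, 30 °C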

[3] = viability gain of MRP-1-high H69AR cells under doxorubicin, pilot screen, MRP-1 activator project, CellTiter-Glo, duplicate (AID 807); conditions: H69AR viability with doxorubicin, CellTiter-Glo luminescence; at 10 µM; active compounds read high;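 note: compound pretreatment 18-22 h then 72 h combined with doxorubicin; 0% = doxorubicin alone and 100% = vehicle without doxorubicin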
[4] = growth suppression of beta-catenin knockout HCT116, pilot screen, human colon tumor cells (AID 823;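 active = cell viability at or below a set limit in both duplicate runs, the limit being the all-compound median minus 4 SD, cut at about 23% in these data, passing the limit was not always enough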;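 note: 0% = wells killed by 20 µM Hyamine and 100% = untreated DMSO cell wells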); conditions: CellTiter-Glo, 60 h, at 10 µM, active compounds read low
[5] = growth suppression of PTEN-deleted HCT116, pilot screen, cell-based, HCT116 clonal line, CellTiter-Glo (AID 824;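 active = viability at or below 27.92% in each of two runs, the all-compound median minus 4 SD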;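 note: 0% = 20 µM Hyamine control and 100% = vehicle cell control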); conditions: 60 h, at 10 µM, active compounds read low
[6] = inhibitors of the yeast RAM network, pilot screen, dse1pr::URA3 reporter, 5-FOA selection (AID 869;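 active = inhibition over a set limit, the all-compound mean plus 3 SD, in both replicate runs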;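 note: 0% = DMSO wells with no growth and 100% = 10 µM 1-NA-PP1 with full growth; RAM network block rescues cells from 5-FOA so hits raise OD615 growth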); conditions: S. cerevisiae dse1pr::URA3 5-FOA growth, OD615, 2 d; at 10 µM; active compounds read high; strain carries analog-sensitive mutant Cbk1 kinase
[7] = RAM signaling pathway blockade in yeast – S. cerevisiae, Pdr1DBD-CYC8 efflux-inhibited sensitized strain, primary screen (AID 1298;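 active = RAM network inhibition above 8.4% in each of two replicates, 3 SD over the compound average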;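 note: 0% = DMSO untreated cells without growth and 100% = 10 µM 1-NA-PP1 full growth; higher means more yeast growth rescued from 5-FOA killing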); conditions: S. cerevisiae cbk1-as DSE1-URA3 strain, 5-FOA growth OD615, 2 d; at 50 µM; active compounds read high

CCOC(=O)C1CCCN(C(=O)N2CCOCC2)C1 (stereo unspecified)
inactive: growth inhibition [1] -4.19% | growth inhibition [2] -5.3% | viability increase [3] -0.82% | viability [4] 97.6% | viability [5] 99.1% | inhibition [6] -0.095% | RAM network inhibition [7] 0.21%

CCC(C(=O)N1CC2(C)CC1CC(C)(C)C2)N1C(=O)c2ccccc2C1=O (stereo unspecified)
inactive: growth inhibition [1] -2.71% | growth inhibition [2] -3.99% | viability increase [3] -3.05% | viability [4] 91.5% | viability [5] 96.8% | inhibition [6] 1.57% | RAM network inhibition [7] 6%

CN1CCCc2cc3c(C(F)(F)F)cc(=O)oc3nc21
inactive: growth inhibition [1] -5.06% | growth inhibition [2] 5.85% | viability increase [3] -1.33% | viability [4] 94.2% | viability [5] 102% | inhibition [6] 1.14% | RAM network inhibition [7] 1.82%

CSc1nc2c(c(=O)n1-c1ccc(F)cc1)SCC2
inactive: growth inhibition [1] -9.67% | growth inhibition [2] -24.3% | viability increase [3] -1.07% | viability [4] 102% | viability [5] 93.7% | inhibition [6] 2.19% | RAM network inhibition [7] 4.08%

Cc1ccc(CNC(=O)c2cc3c(-c4ccc(Cl)cc4)nn(C)c3s2)o1
inactive: growth inhibition [1] -7.97% | growth inhibition [2] -5.61% | viability increase [3] -6.4% | viability [4] 53.9% | viability [5] 48.7% | inhibition [6] 3.25% | RAM network inhibition [7] 2.13%

O=C(NCc1cn2ccsc2n1)c1c(F)cccc1Cl
inactive: growth inhibition [1] -10.2% | growth inhibition [2] -8.81% | viability increase [3] 1.01% | viability [4] 107% | viability [5] 99.6% | inhibition [6] 0.93% | RAM network inhibition [7] 2.61%

Cc1ccc(C(=O)CC(C(=O)O)c2cn(CCC#N)c3ccccc23)cc1 (stereo unspecified)
inactive: growth inhibition [1] -4% | growth inhibition [2] 3.92% | viability increase [3] -1.96% | viability [4] 98.3% | viability [5] 104% | inhibition [6] 0.735% | RAM network inhibition [7] 3.81%

CCNC(=O)CN(Cc1ccccc1)S(=O)(=O)c1ccccc1
inactive: growth inhibition [1] -5.21% | growth inhibition [2] 13.1% | viability increase [3] 0.61% | viability [4] 89.3% | viability [5] 104% | inhibition [6] 0.615% | RAM network inhibition [7] 1.94%

CCOc1ccc(C2C(C(=O)Nc3ccc(F)cc3)=C(C)Nc3nc(CCCO)nn32)cc1 (stereo unspecified)
inactive: growth inhibition [1] -12.5% | growth inhibition [2] 12.8% | viability increase [3] -0.6% | viability [4] 96.6% | viability [5] 91.5% | inhibition [6] 0.87% | RAM network inhibition [7] 1.21%

Cc1cccc(C)c1NC(=O)C1(NC(=O)c2cnccn2)CCCCC1
inactive: growth inhibition [1] -12.1% | growth inhibition [2] 0.045% | viability increase [3] -2.5% | viability [4] 98.4% | viability [5] 95.1% | inhibition [6] 1.21% | RAM network inhibition [7] 0.32%

CC(=O)c1cc(Cc2csc(C(C)=O)c2)cs1
inactive: growth inhibition [1] -9.93% | growth inhibition [2] -5.34% | viability increase [3] -2.14% | viability [4] 100% | viability [5] 100% | inhibition [6] 1.38% | RAM network inhibition [7] 3.88%

Cc1ccnc(Nc2nc3ccccc3o2)n1
inactive: growth inhibition [1] 2.6% | growth inhibition [2] 24.6% | viability increase [3] -4.36% | viability [4] 62% | viability [5] 57.7% | inhibition [6] 0.905% | RAM network inhibition [7] 4.15%

O=C(Nc1nc2ccccc2n1CCN1CCCC1)c1ccc(Cl)cc1
inactive: growth inhibition [1] -9.21% | growth inhibition [2] -13.3% | viability increase [3] -7.07% | viability [4] 59.9% | viability [5] 65.7% | inhibition [6] -0.07% | RAM network inhibition [7] 4.6%

Cc1nc2sc(C(c3ccco3)N3CCN(C(c4ccccc4)c4ccccc4)CC3)c(O)n2n1 (stereo unspecified)
inactive: growth inhibition [1] -4.01% | growth inhibition [2] 2.75% | viability increase [3] -4.32% | viability [4] 75.6% | viability [5] 62.6% | inhibition [6] 1.81% | RAM network inhibition [7] 10.8%

Cc1cc(Nc2ccc(F)c(Cl)c2)n2nc(C)nc2n1
inactive: growth inhibition [1] 1.03% | growth inhibition [2] 15.8% | viability increase [3] -3.61% | viability [4] 97.2% | viability [5] 92.4% | inhibition [6] 1.94% | RAM network inhibition [7] 0.68%

Cc1ccc2c(CC(=O)O)coc2c1C
inactive: growth inhibition [1] 3.31% | growth inhibition [2] 33.3% | viability increase [3] -2.01% | viability [4] 88% | viability [5] 89.5% | inhibition [6] -0.555% | RAM network inhibition [7] -1.19%

CC1CCCCN1CCNC(=O)c1cnn2ccccc12 (stereo unspecified)
inactive: growth inhibition [1] -12.7% | growth inhibition [2] -9.32% | viability increase [3] -1.7% | viability [4] 101% | viability [5] 91.6% | inhibition [6] 2.58% | RAM network inhibition [7] 0.01%

O=C1CC(c2ccco2)CC(O)=C1C=NCC1CCNCC1 (stereo unspecified)
inactive: growth inhibition [1] -17.1% | growth inhibition [2] -5.49% | viability increase [3] 1.85% | viability [4] 102% | viability [5] 101% | inhibition [6] 0.37% | RAM network inhibition [7] 3.8%
